# Data as given in ChEMBL document CHEMBL1124792, “Synthesis and structure-activity relationships of 5-substituted 6,8-difluoroquinolones, including sparfloxacin, a new quinolone antibacterial agent with improved potency” (1990).
# Assays:
# Type in all cases: functional
# [1] = system: Staphylococcus aureus; assay: In vitro antibacterial activity against Staphylococcus aureus 209P JC-1
# Outline: (§1)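 Two-fold agar dilution MIC on Mueller-Hinton agar (pH 7.4), following the Japan Society of Chemotherapy MIC Committee method. Inoculum was about 10⁶ CFU, and growth was read after 20 h at 37 °C. MIC is reported in µg/mL.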
# [2] = system: Pseudomonas aeruginosa; assay: In vitro antibacterial activity against Pseudomonas aeruginosa 12; outline: as §1
# [3] = system: Escherichia coli; assay: In vitro antibacterial activity against Escherichia coli NIHJ JC-2; outline: as §1
# [4] = system: Staphylococcus aureus; assay: In vitro antibacterial activity against Staphylococcus aureus 50774; outline: as §1
# [5] = system: Klebsiella pneumoniae; assay: In vitro antibacterial activity against Klebsiella pneumoniae 13; outline: as §1
# [6] = system: Serratia marcescens; assay: In vitro antibacterial activity against Serratia marcescens S-9
# Outline: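 MIC (µg/mL) by 2-fold agar dilution on Mueller-Hinton agar (pH 7.4), following the Japan Society of Chemotherapy MIC Committee method. Inoculum of about 10⁶ CFU. Growth was read after 20 h at 37 °C.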
# [7] = system: Enterobacter cloacae; assay: In vitro antibacterial activity against Enterobacter cloacae 963
# [8] = system: Enterococcus faecalis; assay: In vitro antibacterial activity against Streptococcus faecalis 2473; outline: as §1
# [9] = system: Escherichia coli; assay: In vitro antibacterial activity against Escherichia coli P-5101; outline: as §1
# [10] = organism: Mus musculus; assay: Oral efficacy against Streptococcus pyogenes A65 on Systemic Infections in Mice
# Outline: (§2)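 Groups of at least 10 male Std-ddY mice (20 ± 2 g) were infected ip, with S. pyogenes A65 at 3×10^7 cells or P. aeruginosa 12 at 4×10^3 cells. Compounds were suspended in 0.2% sodium carboxymethylcellulose and given orally at 0 and 6 h postinfection. The result is reported as ED50 in mg/kg.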
# [11] = system: Moraxella bovis; assay: In vitro antibacterial activity against glucose nonfermenter Moraxella bovis P-7101; outline: as §1
# [12] = system: Staphylococcus epidermidis; assay: In vitro antibacterial activity against Streptococcus epidermis 8; outline: as §1
# [13] = system: Streptococcus pyogenes; assay: In vitro antibacterial activity against Streptococcus pyogenes A65; outline: as §1
# [14] = system: Pseudomonas aeruginosa; assay: In vitro antibacterial activity against Pseudomonas aeruginosa IFO 3445; outline: as §1
# [15] = organism: Mus musculus; assay: Oral efficacy against Pseudomonas aeruginosa 12 on Systemic Infections in Mice; outline: as §2
# [16] = system: Serratia marcescens; assay: In vitro antibacterial activity against Serratia marcescence S-9; outline: as §1
Compound,MIC [1] [µg/mL],MIC [2] [µg/mL],MIC [3] [µg/mL],MIC [5] [µg/mL],MIC [7] [µg/mL],MIC [8] [µg/mL],MIC [9] [µg/mL],MIC [11] [µg/mL],MIC [13] [µg/mL],MIC [14] [µg/mL],MIC [16] [µg/mL],MIC [4] [µg/mL],MIC [6] [µg/mL],ED50 [10] [mg/kg],MIC [12] [µg/mL],ED50 [15] [mg/kg]
CN1CCN(c2c(F)c(F)c3c(=O)c(C(=O)O)cn(C4CC4)c3c2F)CC1,0.39,0.78,0.05,,,,,,,,,,,,,
CN1CCN(c2c(F)c(Br)c3c(=O)c(C(=O)O)cn(C4CC4)c3c2F)CC1,0.39,0.78,0.05,,,,,,,,,,,,,
CSc1c(F)c(N2CCN(C)CC2)c(F)c2c1c(=O)c(C(=O)O)cn2C1CC1,3.13,12.5,0.2,,,,,,,,,,,,,
CNc1c(F)c(N2CCN(C)CC2)c(F)c2c1c(=O)c(C(=O)O)cn2C1CC1,0.78,1.56,0.1,,,,,,,,,,,,,
CN1CCN(c2c(F)c(OCc3ccccc3)c3c(=O)c(C(=O)O)cn(C4CC4)c3c2F)CC1,6.25,6.25,1.56,,,,,,,,,,,,,
CN1CCN(c2c(F)c(NCCO)c3c(=O)c(C(=O)O)cn(C4CC4)c3c2F)CC1,0.39,0.78,0.05,,,,,,,,,,,,,
CN1CCN(c2c(F)c(Cl)c3c(=O)c(C(=O)O)cn(C4CC4)c3c2F)CC1,0.2,0.78,0.025,,,,,,,,,,,,,
COc1ccc(CSc2c(F)c(N3CCN(C)CC3)c(F)c3c2c(=O)c(C(=O)O)cn3C2CC2)cc1,100,> 100,12.5,,,,,,,,,,,,,
CN1CCN(c2c(F)c(NCc3ccccc3)c3c(=O)c(C(=O)O)cn(C4CC4)c3c2F)CC1,0.78,3.13,0.78,,,,,,,,,,,,,
Nc1c(F)c(N2CCNCC2)c(F)c2c1c(=O)c(C(=O)O)cn2C1CC1,0.05,0.1,0.0063,0.025,0.0125,0.39,0.0063,0.39,0.2,0.39,,0.05,0.05,170,0.05,1.56
CN(C)CCNc1c(F)c(N2CCN(C)CC2)c(F)c2c1c(=O)c(C(=O)O)cn2C1CC1,6.25,0.78,0.05,,,,,,,,,,,,,
C[C@@H]1CN(c2c(F)c(O)c3c(=O)c(C(=O)O)cn(C4CC4)c3c2F)C[C@H](C)N1,0.2,0.78,0.025,,,,,,,,,,,,,
O=C(O)c1cn(C2CC2)c2c(F)c(N3CCNCC3)c(F)cc2c1=O,,0.05,,0.0125,0.025,0.78,0.0031,0.39,0.2,0.2,,0.05,0.025,20.5,0.025,1.22
CN1CCN(c2c(F)c(N(C)C)c3c(=O)c(C(=O)O)cn(C4CC4)c3c2F)CC1,25,50,3.13,,,,,,,,,,,,,
COc1c(F)c(N2CCN(C)CC2)c(F)c2c1c(=O)c(C(=O)O)cn2C1CC1,25,12.5,0.2,,,,,,,,,,,,,
CN1CCN(c2c(F)c(O)c3c(=O)c(C(=O)O)cn(C4CC4)c3c2F)CC1,0.2,0.78,0.05,,,,,,,,,,,,,
O=C(O)c1cn(C2CC2)c2c(F)c(N3CCNCC3)c(F)c(F)c2c1=O,0.2,0.39,0.0125,0.05,0.025,3.13,0.0125,3.13,3.13,0.78,,0.39,0.1,25,0.2,3.87
CN1CCN(c2c(F)c(-n3cccc3)c3c(=O)c(C(=O)O)cn(C4CC4)c3c2F)CC1,3.13,12.5,0.39,,,,,,,,,,,,,
O=C(O)c1cn(C2CC2)c2c(F)c(N3CCNCC3)c(F)c(O)c2c1=O,0.2,0.39,0.025,,,,,,,,,,,,,
C[C@@H]1CN(c2c(F)c(N)c3c(=O)c(C(=O)O)cn(C4CC4)c3c2F)[C@@H](C)CN1,0.78,3.13,0.39,,,,,,,,,,,,,
CN1CCN(c2c(F)c(S)c3c(=O)c(C(=O)O)cn(C4CC4)c3c2F)CC1,3.13,12.5,0.39,,,,,,,,,,,,,
C[C@@H]1CN(c2c(F)cc3c(=O)c(C(=O)O)cn(C4CC4)c3c2F)C[C@H](C)N1,0.39,0.39,0.1,0.05,0.05,1.56,0.0063,0.78,0.39,0.39,,,0.2,8.64,,1.41
CC1COc2c(N3CCN(C)CC3)c(F)cc3c(=O)c(C(=O)O)cn1c23 (centres undefined) [OFLOXACIN],0.78,,,0.1,0.1,1.56,0.05,1.56,0.39,1.56,,0.2,0.2,10.8,0.2,6.62
C[C@@H]1CN(c2c(F)c(F)c3c(=O)c(C(=O)O)cn(C4CC4)c3c2F)C[C@H](C)N1 [ORBIFLOXACIN],0.39,1.56,0.05,,,,,,,,,,,,,
O=C(O)c1cn(C2CC2)c2cc(N3CCNCC3)c(F)cc2c1=O [CIPROFLOXACIN],0.1,,,0.025,,1.56,0.0063,3.13,0.2,0.2,,0.2,0.05,23.9,0.1,2.78
O=C(O)c1cn(C2CC2)c2c(F)c(N3CCNCC3)c(F)c(Cl)c2c1=O,0.1,0.39,0.0125,,,,,,,,,,,,,
C[C@@H]1CN(c2c(F)c(Cl)c3c(=O)c(C(=O)O)cn(C4CC4)c3c2F)C[C@H](C)N1,0.2,0.78,0.025,,,,,,,,,,,,,

# The next lines start with results.
MIC [1] [µg/mL],MIC [2] [µg/mL],MIC [3] [µg/mL],MIC [5] [µg/mL],MIC [7] [µg/mL],MIC [8] [µg/mL],MIC [9] [µg/mL],MIC [11] [µg/mL],MIC [13] [µg/mL],MIC [14] [µg/mL],MIC [16] [µg/mL],Compound,MIC [4] [µg/mL],MIC [6] [µg/mL],ED50 [10] [mg/kg],MIC [12] [µg/mL],ED50 [15] [mg/kg]
0.2,0.39,0.025,0.05,0.05,0.78,0.0125,0.78,0.39,0.78,,CN1CCN(c2c(F)cc3c(=O)c(C(=O)O)cn(C4CC4)c3c2F)CC1,0.1,0.1,8.84,0.1,2.18
0.05,0.39,0.025,0.1,0.05,0.39,0.0125,0.78,0.39,0.78,0.2,C[C@@H]1CN(c2c(F)c(N)c3c(=O)c(C(=O)O)cn(C4CC4)c3c2F)C[C@H](C)N1C,0.025,,5.64,0.05,2.21
0.2,0.78,0.05,,,,,,,,,CC1CNCCN1c1c(F)c(N)c2c(=O)c(C(=O)O)cn(C3CC3)c2c1F (centres undefined),,,,,
0.025,0.78,0.0125,,,,,,,,,C[C@@H]1NCCN(c2c(F)c(N)c3c(=O)c(C(=O)O)cn(C4CC4)c3c2F)[C@@H]1C (relative stereo),,,,,
0.1,0.39,0.0125,0.05,0.05,0.78,0.0125,1.56,0.78,0.78,0.2,CC1CN(c2c(F)c(Cl)c3c(=O)c(C(=O)O)cn(C4CC4)c3c2F)CCN1 (centres undefined),0.1,,,0.1,1.65
0.05,0.39,0.0063,,,,,,,,,CC1CN(c2c(F)c(N)c3c(=O)c(C(=O)O)cn(C4CC4)c3c2F)CCN1C (centres undefined),,,,,
0.05,0.2,0.0125,,,,,,,,,C[C@@H]1CN(c2c(F)c(N)c3c(=O)c(C(=O)O)cn(C4CC4)c3c2F)CCN1,,,,,
0.05,0.2,0.025,,,,,,,,,Nc1c(F)c(N2CCNC(CO)C2)c(F)c2c1c(=O)c(C(=O)O)cn2C1CC1 (centres undefined),,,,,
0.05,0.78,0.025,,,,,,,,,CC1(C)CN(c2c(F)c(N)c3c(=O)c(C(=O)O)cn(C4CC4)c3c2F)CCN1,,,,,
0.05,1.56,0.1,,,,,,,,,CN(C)CC1CN(c2c(F)c(N)c3c(=O)c(C(=O)O)cn(C4CC4)c3c2F)CCN1 (centres undefined),,,,,
0.1,0.2,0.0125,0.05,0.025,0.78,0.0125,0.39,0.39,1.56,,CN1CCN(c2c(F)c(N)c3c(=O)c(C(=O)O)cn(C4CC4)c3c2F)CC1,0.05,0.1,22.9,0.05,2.18
0.025,0.1,0.0063,0.0125,0.0125,0.39,0.0063,0.2,0.2,0.2,,C[C@H]1CN(c2c(F)c(N)c3c(=O)c(C(=O)O)cn(C4CC4)c3c2F)CCN1,0.025,0.05,5.06,0.025,0.84
